Results pooled from the literature.
Protocols differ between the studies behind these lines.
Cell line: HepG2
Read-out: cell growth or viability

The CC50 of COC(=O)c1c(C)ncn1CC(c1c[nH]c2ccc(C)cc12)c1c[nH]c2ccc(C)cc12 is reported as over 20 µM (MTS; 24 h).
For N=C(N)NCc1ccc(NC(=O)C23CCC(C(=O)Nc4ccc(C5=CCN(C(=N)N)CC5)cc4)(CC2)CC3)cc1, the CC50 was 253 µM (MTS; 24 h).
The CC50 of Cc1cc(Nc2ccc(S(F)(F)(F)(F)F)cc2)n2ncnc2n1 is reported as over 50 µM.
The CC50 of CC(=O)Nc1ccc(O)cc1 is reported as over 1000 µM (ATP luminescence).
For COc1ccc(NC(=O)N2CCCCN3C[C@H](c4ccc(C#Cc5ccccc5)cc4)[C@@H]3C2)cc1, the CC50 was 10 µM.
O=C(NCCCN1CCOCC1)c1ccc(Nc2ncc(Cl)c(-c3ccc(Cl)s3)n2)cc1 gave a CC50 of 4.9 µM (44 h).
With CCCCCCCCCCCC(=O)Nc1nc(N)nc2c1ncn2[C@H]1CO[C@@H](CO)O1 the CC50 was over 100 µM.
The CC50 of N=C(N)NCc1ccc(NC(=O)c2ccc(C(=O)Nc3ccc(C4=CCN(C(=N)N)CC4)cn3)cc2)cc1 is reported as 353 µM (MTS; 24 h).
The CC50 of CCc1ncn(CC(c2c[nH]c3ccc(C)cc23)c2c[nH]c3ccc(C)cc23)c1C(=O)OC is reported as over 20 µM (MTS; 24 h).
With CC(=O)Oc1ccccc1C(=O)O the CC50 was over 1000 µM (ATP luminescence).
With C[C@@H]1[C@H](O)[C@@H](C)/C=C/C=C/C=C/C=C/C=C/C=C/C=C/[C@H](O[C@@H]2O[C@H](C)[C@@H](O)[C@H](N)[C@@H]2O)C[C@@H]2O[C@](O)(C[C@@H](O)C[C@@H](O)[C@H](O)CC[C@@H](O)C[C@@H](O)CC(=O)O[C@H]1C)C[C@H](O)[C@H]2C(=O)O the CC50 was 4.6 µM (MTS; 24 h).
For Cc1cnc(Nc2ccc(C(=O)N3CCC(N4CCCC4)CC3)cc2)nc1-c1ccc(Cl)s1, the CC50 was 10.5 µM (44 h).
N=C(N)N1CC=C(c2coc(C(=O)Nc3ccc(C4=CCN(C(=N)N)CC4)c(F)c3)c2)CC1 gave a CC50 of 129 µM (MTS; 24 h).
With CC(C)c1c(C(=O)Nc2ccccc2)c(-c2ccccc2)c(-c2ccc(F)cc2)n1CC[C@@H](O)C[C@@H](O)CC(=O)O the CC50 was about 100 µM (MTT; 24 h).
For N=C(N)NCc1ccc(NC(=O)c2ccc(C(=O)Nc3ccc(C4=CCN(C(=N)N)CC4)cc3)nc2)cc1, the CC50 was over 117 µM (MTS; 24 h).
The CC50 of CCOC(=O)c1cn(CC(c2cn(C)c3ccc(C)cc23)c2cn(C)c3ccc(C)cc23)c(C)c1C(=O)OC is reported as over 20 µM (MTS; 24 h).
